pEC50: −log10 of the molar value. Active and inactive are the calls of the source. The rule behind the calls is not given here.
How the values were obtained:
Hepatitis C virus [1] = test: Antiviral activity against Hepatitis C virus infected in human Ava5 cells assessed as decreased NS3 protein level at […] after 72 hrs by Western blotting; format: functional, organism-based; settings: Hepacivirus hominis
Summary of the method: (§1)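 Ava5 subgenomic replicon cells (Huh7-derived, HCV genotype 1b NS3–NS5B, neo) are kept in DMEM/10% FBS at 37 °C, 5% CO2 and exposed to compound for 72 h. Cells are washed in PBS and lysed in Tris/NaCl/1% Triton X-100. Lysates are clarified and run on 10% SDS-PAGE, then immunoblotted with anti-NS3; β-actin is the loading control.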

[2] = Cytotoxicity against Hepatitis C virus infected human Ava5 cells assessed as cell viability after 5 days by MTS assay in presence of IFN-alpha; format: cell-based; settings: ava5, 120 h
Hepatitis C virus [3] = test: Antiviral activity against Hepatitis C virus infected in human Ava5 cells assessed as decreased NS3 protein level at 5 uM after 72 hrs by Western blotting in presence of IFN-alpha; format: functional, organism-based; settings: Hepacivirus hominis
Summary of the method: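 Ava5 replicon cells given compound (5 μM) or IFN-α (5, 10, 50 IU/mL), alone and combined, for 72 h. BILN 2061 served as NS3/4A inhibitor positive control. Washed cells stored at -80 °C, then lysates Western blotted for NS3 with β-actin as internal standard.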

Hepatitis C virus [4] = test: Antiviral activity against Hepatitis C virus infected in human Ava5 cells expressing EG(delta4AB)SEAP reporter gene assessed as decreased viral RNA level after 72 hrs by RTqPCR analysis; format: functional, organism-based; settings: Hepacivirus hominis
Summary of the method: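 Ava5 cells seeded 1.5×10^5/well, incubated overnight, treated with a concentration series for 72 h. Total RNA TRIzol-extracted; HCV genotype 1b RNA quantified by SYBR Green RT-qPCR. Levels expressed relative to untreated cells (100%); triplicate, means ± SD.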

[5] = Cytotoxicity against Hepatitis C virus infected human Ava5 cells assessed as cell viability after 5 days by MTS assay; format: cell-based; settings: ava5, 120 h
Summary of the method: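 Cells seeded, incubated overnight at 37 °C, 5% CO2, then medium replaced with compound-containing medium across a concentration range for five days. Viability by MTS colorimetric read at 490 nm after 2 h reagent incubation; ethanol as solvent control. Means ± SD.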

Hepatitis C virus [6] = test: Antiviral activity against Hepatitis C virus infected in human Ava5 cells assessed as decreased NS3 protein level at 5 uM after 72 hrs by Western blotting; format: functional, organism-based; settings: Hepacivirus hominis; summary of the method: as §1
Hepatitis C virus [7] = test: Antiviral activity against Hepatitis C virus infected in human Ava5 cells expressing EG(delta4AB)SEAP reporter gene assessed as decreased viral replication measured as SEAP activity by Phospha-Light assay; format: functional, organism-based, Hepacivirus hominis
Summary of the method: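 Ava5-EG(Δ4AB)SEAP reporter cells seeded 6×10^3/well, after 24 h dosed with a concentration series. At 48 h medium replaced with fresh medium at same concentrations, incubated 24 h more. Secreted alkaline phosphatase in medium measured by chemiluminescent kit. EC50 from dose–response; three replicate wells, means ± SD.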

Hepatitis C virus [8] = test: Antiviral activity against Hepatitis C virus infected in human Ava5 cells expressing EG(delta4AB)SEAP reporter gene assessed as decreased NS3 protein level after 72 hrs by Western blotting; format: functional, organism-based; settings: Hepacivirus hominis; summary of the method: as §1
[9] = biological target: Signal transducer and activator of transcription 3 (Homo sapiens) (UniProt P40763); test: Effect on STAT3 protein production in human Ava5 cells after 72 hrs by Western blotting; format: cell-based
Summary of the method: (§2)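 Ava5 cells incubated with a concentration series for 72 h. Whole-cell extracts were Western blotted with antibodies to STAT3 phosphorylated at Tyr705 and to total STAT3, with β-actin as loading control.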

Hepatitis C virus [10] = test: Antiviral activity against Hepatitis C virus JFH-1 infected in human Huh7 cells expressing G(delta4AB)SEAP reporter gene assessed as decreased NS3 protein level at 20 uM after 8 days by Western blotting; format: functional, organism-based; settings: Hepacivirus hominis, Huh-7
Summary of the method: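 Huh7-EG(Δ4B5A)SEAP cells seeded 5×10^4/well, incubated overnight, then infected with HCV JFH-1 (genotype 2a) at MOI 0.02 for 6 h. Unbound virus removed by medium replacement, then compound at 20 μM in basal medium for 7 days. Intracellular NS3 in lysates detected by Western blot.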

[11] = biological target: Signal transducer and activator of transcription 3 (Homo sapiens) (UniProt P40763); test: Inhibition of STAT3 phosphorylation at Tyr 705 in human Ava5 cells after 72 hrs by Western blotting; format: cell-based; summary of the method: as §2
Huh-7 = test: Cytotoxicity against Hepatitis C virus JFH-1 infected human HuH7 cells; format: cell-based

Signal transducer and activator of transcription 3 (Homo sapiens), sequence (P40763 whole entry): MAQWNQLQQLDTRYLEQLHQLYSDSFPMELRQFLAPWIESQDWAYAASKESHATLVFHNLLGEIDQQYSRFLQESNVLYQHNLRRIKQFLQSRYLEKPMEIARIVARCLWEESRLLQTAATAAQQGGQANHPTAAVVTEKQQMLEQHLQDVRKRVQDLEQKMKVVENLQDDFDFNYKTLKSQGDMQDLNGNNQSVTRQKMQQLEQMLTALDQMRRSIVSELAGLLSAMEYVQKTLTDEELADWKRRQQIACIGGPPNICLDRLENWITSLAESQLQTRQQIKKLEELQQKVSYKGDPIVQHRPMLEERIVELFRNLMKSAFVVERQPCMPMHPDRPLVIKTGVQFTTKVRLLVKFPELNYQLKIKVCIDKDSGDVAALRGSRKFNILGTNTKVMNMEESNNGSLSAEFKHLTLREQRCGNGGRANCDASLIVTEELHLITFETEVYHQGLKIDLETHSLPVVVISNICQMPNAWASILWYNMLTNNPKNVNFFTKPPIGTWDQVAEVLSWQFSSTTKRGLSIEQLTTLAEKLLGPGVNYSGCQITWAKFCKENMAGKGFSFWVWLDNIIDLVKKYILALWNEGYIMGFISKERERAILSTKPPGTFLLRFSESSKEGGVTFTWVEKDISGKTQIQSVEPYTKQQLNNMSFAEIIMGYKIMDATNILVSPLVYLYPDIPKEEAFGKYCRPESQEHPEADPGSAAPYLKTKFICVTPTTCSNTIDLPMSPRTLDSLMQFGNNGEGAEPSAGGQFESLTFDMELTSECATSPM

SMILES | Activity (Hepatitis C virus [1]) | Activity [2] | Activity (Hepatitis C virus [3]) | Activity (Hepatitis C virus [4]) | Activity [5] | Activity (Hepatitis C virus [6]) | pEC50 (Hepatitis C virus [7]) | Activity (Hepatitis C virus [7]; Hepacivirus hominis) | Activity (Hepatitis C virus [8]) | Activity [9] | Activity (Hepatitis C virus [10]) | inhibition [11] | Activity (Huh-7)
COc1ccc2c(O[C@@H]3C[C@H]4C(=O)N[C@]5(C(=O)O)C[C@H]5/C=C\CCCCC[C@H](NC(=O)OC5CCCC5)C(=O)N4C3)cc(-c3csc(NC(C)C)n3)nc2c1 | Active |  |  |  |  |  |  |  |  |  |  |  | 
C[C@@H]1CC[C@@]2(OC1)O[C@H]1C[C@H]3[C@@H]4CC=C5C[C@@H](O)CC[C@]5(C)[C@H]4CC[C@]3(C)[C@H]1[C@@H]2C [DISOGENIN] |  | Non-toxic | Active | Dose-dependent effect | Non-toxic | Active | 5.42 | Dose-dependent effect | Dose-dependent effect | inactive | Active | Dose-dependent effect | Non-toxic

— ChEMBL document CHEMBL1773072, “Diosgenin, a plant-derived sapogenin, exhibits antiviral activity in vitro against hepatitis C virus” (J Nat Prod, 2011)
